Experiments:
hEag1 channels [1] = biological target: T1, hEag1 channels (Homo sapiens, UniProt O95259); assay: Outside-out patch recordings of hEag1 currents; type: cell-based
T1 sequence (O95259 1-989): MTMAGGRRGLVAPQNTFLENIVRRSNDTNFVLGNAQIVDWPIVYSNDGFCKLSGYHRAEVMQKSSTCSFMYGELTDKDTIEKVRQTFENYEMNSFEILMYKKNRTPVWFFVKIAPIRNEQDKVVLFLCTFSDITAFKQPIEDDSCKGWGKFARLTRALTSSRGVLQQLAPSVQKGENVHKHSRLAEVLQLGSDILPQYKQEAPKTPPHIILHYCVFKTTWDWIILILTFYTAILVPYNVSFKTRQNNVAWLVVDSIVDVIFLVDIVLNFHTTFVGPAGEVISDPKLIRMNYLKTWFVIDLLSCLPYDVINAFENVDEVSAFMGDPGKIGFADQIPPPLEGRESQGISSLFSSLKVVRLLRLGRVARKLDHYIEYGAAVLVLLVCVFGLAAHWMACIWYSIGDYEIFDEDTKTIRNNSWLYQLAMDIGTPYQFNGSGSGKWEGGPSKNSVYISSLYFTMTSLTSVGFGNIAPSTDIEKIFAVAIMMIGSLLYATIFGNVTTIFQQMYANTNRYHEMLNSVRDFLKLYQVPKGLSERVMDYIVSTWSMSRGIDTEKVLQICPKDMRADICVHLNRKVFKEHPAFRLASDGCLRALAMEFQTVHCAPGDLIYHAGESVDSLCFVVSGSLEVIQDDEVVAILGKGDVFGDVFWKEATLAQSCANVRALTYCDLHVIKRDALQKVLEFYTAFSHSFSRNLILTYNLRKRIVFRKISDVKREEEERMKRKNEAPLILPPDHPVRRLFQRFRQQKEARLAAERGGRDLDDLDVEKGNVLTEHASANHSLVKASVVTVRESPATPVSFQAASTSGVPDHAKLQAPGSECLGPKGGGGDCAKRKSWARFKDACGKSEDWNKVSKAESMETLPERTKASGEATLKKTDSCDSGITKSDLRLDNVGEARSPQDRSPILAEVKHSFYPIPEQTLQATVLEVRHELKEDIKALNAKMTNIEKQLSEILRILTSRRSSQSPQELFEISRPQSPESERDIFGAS
Method in brief: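 Outside-out patches from hEag1-expressing cells at room temperature. Successive 6-s recordings at 80 mV; drug applied to the extracellular face for 2.5 s, then removed. Currents were divided point-wise by control traces, and the time course was fitted with a single exponential to give the block or equilibration time constant and the steady-state fraction blocked.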

[2] = test system: K^+ current of rat sympathetic neurons; conditions: cited from earlier work
hEag1 channels [3] = biological target: T1, hEag1 channels; assay: Whole-cell patch-clamp of hEag1 currents in stably transfected HEK-293 cells; type: cell-based
hEag1 channels [4] = biological target: T1, hEag1 channels; assay: Inside-out patch recordings of hEag1 currents; type: cell-based
Method in brief: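 Inside-out patches from hEag1-expressing cells at room temperature. Pipette: 145 NaCl, 5 KCl, 3 CaCl2, 1 MgCl2, 10 HEPES/NaOH pH 7.4. Successive 6-s pulses at 80 mV with drug applied for 2.5 s. Current ratios to preapplication traces were fitted with a single exponential to give the block time constant.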

hEag1 channels [5] = biological target: T1, hEag1 channels; assay: Cell-attached patch recordings of hEag1 currents, drug in bath; type: cell-based; conditions: 140 mM external K+, 60 mV
Method in brief: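 hEag1-expressing cells grown 24–72 h on poly-L-lysine-coated coverslips; cell-attached patches at room temperature. Bath held 140 mM K+; pipette held control external solution (160 NaCl, 2.5 KCl, 2 CaCl2, 1 MgCl2, 10 HEPES, pH 7.4) without glucose. 1-s steps to 60 mV from −70 mV were recorded before, during and after washout of bath-applied drug.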

[6] = Ionization: pKa and calculated protonated fractions; type: physicochemical
Method in brief: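 Fractions of unprotonated, monoprotonated and diprotonated test compound were calculated from its two pKa values at pH 6.4, 7.4 and 8.4. The diprotonated percentage was 100 × [H+]2 divided by the summed-species denominator. Protonated fractions in the pH 7.4 recording solution were predicted the same way.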

melanoma cells = conditions: ref Gavrilova-Ruch et al., 2002; cited from earlier work
[7] = 10 μM imipramine or 1 μM astemizole
[8] = 200 μM internal TEA, 80 mV, 10 μM imipramine or 1 μM astemizole
[9] = control, 80 mV, 10 μM imipramine or 1 μM astemizole

## C[N+](C)(C)CCCN1c2ccccc2CCc2ccccc21.[I-] [N-methyl-imipramine, N-methyl-imipramine iodide]
hEag1 channels [1]; 5 μM, external and internal pH 7.4
  effect on current, applied to the extracellular side in outside-out patches: virtually no effect

## CN(C)CCC=C1c2ccccc2CCc2ccccc21 [amitriptyline]
[2]; 50 μM, ref Wooltorton and Mathie, 1995
  current blocked: ~90%

## C[N+](C)(C)CCC=C1c2ccccc2CCc2ccccc21 [N-methyl-amitriptyline]
[2]; 50 μM in pipette, ref Wooltorton and Mathie (1995)
  effect on whole-cell K+ current when included in the patch pipette: does not inhibit

## CC[N+](CC)(CC)CC [TEA]
hEag1 channels [3]; 80 mV, 200 μM in the internal solution (unpublished data)
  hEag1 current blocked: ~50%
hEag1 channels [3]; 80 mV, 7 mM in the external solution (unpublished data)
  hEag1 current blocked: ~50%

## CN(C)CCCN1c2ccccc2CCc2ccccc21 [imipramine]
hEag1 channels [3]
  voltage dependence of block: strongly voltage dependent
hEag1 channels [3]; [7]
  k of exponential fit to τclose(V) (tail current deactivation): −0.039
  τ(0) of exponential fit to τclose(V) (tail current deactivation): 65.13 ms
hEag1 channels [3]; 100 μM in intracellular pH 6.4 solution (unpublished data)
  effect on whole-cell current when added to the intracellular solution: no evident reduction
hEag1 channels [3]; 200 μM internal TEA
  reduction of potency in the presence of internal TEA: ~50%
hEag1 channels [3]; [8]
  current blocked: 39 ± 3%
  τblock: 86 ± 5 ms
hEag1 channels [3]; 7 mM external TEA
  effect of external TEA on the block: did not affect
hEag1 channels [3]; [9]
  current blocked: 77 ± 2%
  τblock: 35 ± 4 ms
hEag1 channels [3]; linear fit
  slope of logIC50 versus difference between pHext and pHint: −0.86
hEag1 channels [3]; nonsaturating concentrations, 80 mV
  slope of linear fit of τblock^−1 versus concentration: 2.5 s^−1μM^−1
hEag1 channels [3]; pHext 7.4, pHint 6.4
  slope of linear fit of τblock^−1 versus concentration: 12.6 s^−1μM^−1
  time constant of block washout: 46 ± 8 s
hEag1 channels [3]; pHext 7.4, pHint 7.4
  slope of linear fit of τblock^−1 versus concentration: 3.4 s^−1μM^−1
  time constant of block washout: 19 ± 6 s
hEag1 channels [3]; pHext 7.4, pHint 8.4
  slope of linear fit of τblock^−1 versus concentration: 0.9 s^−1μM^−1
  time constant of block washout: 6 ± 1 s
hEag1 channels [3]; whole-cell, 80 mV
  Hill coefficient of fit to τblock versus concentration: 1.27
  time constant of current decay (τblock) at the IC50 concentration: ~50 ms
  τblock, maximum of Hill fit: 86.7 ms
  τblock, minimum of Hill fit: 11.6 ms
hEag1 channels [3]; z = 1, fit of IC50 versus test potential
  fraction of the membrane electric field sensed at the binding site: 39%
hEag1 channels [4]; 25 μM, bath pH 6.0, 80 mV
  effect on current, direct application to inside-out patches: complete current suppression
hEag1 channels [4]; bath pH 6.0, pipette pH 7.4, 80 mV
  time constant of block in inside-out patches: 155 ms
hEag1 channels [4]; inside-out patches
  reversal of block on 2-s washout during the depolarization: fully reversed
hEag1 channels [1]; bath pH 6.0, pipette pH 7.4
  time constant of block (equilibration of neutral drug) in outside-out patches: 182 ms
hEag1 channels [1]; read-out: current inhibition in outside-out patches
  inhibition at 25 µM: ~30%
hEag1 channels [5]
  block of channels in cell-attached patches by bath application: blocked
[6]; pH 6.0
  protonated fraction: 99.97%
[6]; pH 7.4 recording solution
  predicted protonated fraction: 99%
Melanoma cells
  effect on proliferation rate: significant reduction

Source: PMC2233905 (The Journal of General Physiology, 2004)
